Consider three molecules from ChEMBL document CHEMBL4725431, “Harmaline Analogs as Substrate-Selective Cyclooxygenase-2 Inhibitors” (ACS Med Chem Lett, 2020).

Test [1] addresses T1, Prostaglandin G/H synthase 1 (Ovis aries, UniProt P05979).
T1 sequence (P05979 whole entry): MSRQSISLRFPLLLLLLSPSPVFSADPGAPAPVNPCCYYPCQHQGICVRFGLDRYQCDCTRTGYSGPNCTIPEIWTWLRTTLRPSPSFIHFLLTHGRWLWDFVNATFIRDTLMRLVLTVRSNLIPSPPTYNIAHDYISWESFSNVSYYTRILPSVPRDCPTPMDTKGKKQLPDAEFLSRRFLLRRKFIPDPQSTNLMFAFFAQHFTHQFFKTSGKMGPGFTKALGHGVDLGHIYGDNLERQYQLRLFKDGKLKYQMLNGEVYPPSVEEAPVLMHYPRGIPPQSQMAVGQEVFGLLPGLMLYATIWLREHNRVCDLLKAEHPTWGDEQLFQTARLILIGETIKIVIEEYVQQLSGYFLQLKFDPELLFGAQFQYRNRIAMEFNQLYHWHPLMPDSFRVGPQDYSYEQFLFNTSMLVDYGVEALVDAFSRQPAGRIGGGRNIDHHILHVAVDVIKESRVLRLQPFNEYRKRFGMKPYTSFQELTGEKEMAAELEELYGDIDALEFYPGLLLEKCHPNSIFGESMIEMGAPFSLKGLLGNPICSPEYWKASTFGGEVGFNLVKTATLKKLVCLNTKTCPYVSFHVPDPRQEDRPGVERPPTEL
Briefly: Inhibition of ovine COX1 using [1-14C]AA as substrate preincubated for 20 mins followed by substrate addition and measured for 30 sec by thin layer chromatography analysis. The gist of the method: (§1)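 Purified enzyme (murine COX-2 at 63 nM, ovine COX-1 at 22.5 nM), hematin-reconstituted, in 100 mM Tris-HCl pH 8.0 with 500 μM phenol. Several inhibitor concentrations or DMSO vehicle preincubated 20 min, then [1-14C]AA 5 μM added at 37 °C for 30 s. Stopped by ether/methanol/citrate pH 4.0 extraction. Radiolabelled PGs separated on TLC and quantified by radioactivity scanning. Run in triplicate.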

Test [2] concerns the target T2, Prostaglandin G/H synthase 2 (Mus musculus, UniProt Q05769).
T2 sequence (Q05769 whole entry): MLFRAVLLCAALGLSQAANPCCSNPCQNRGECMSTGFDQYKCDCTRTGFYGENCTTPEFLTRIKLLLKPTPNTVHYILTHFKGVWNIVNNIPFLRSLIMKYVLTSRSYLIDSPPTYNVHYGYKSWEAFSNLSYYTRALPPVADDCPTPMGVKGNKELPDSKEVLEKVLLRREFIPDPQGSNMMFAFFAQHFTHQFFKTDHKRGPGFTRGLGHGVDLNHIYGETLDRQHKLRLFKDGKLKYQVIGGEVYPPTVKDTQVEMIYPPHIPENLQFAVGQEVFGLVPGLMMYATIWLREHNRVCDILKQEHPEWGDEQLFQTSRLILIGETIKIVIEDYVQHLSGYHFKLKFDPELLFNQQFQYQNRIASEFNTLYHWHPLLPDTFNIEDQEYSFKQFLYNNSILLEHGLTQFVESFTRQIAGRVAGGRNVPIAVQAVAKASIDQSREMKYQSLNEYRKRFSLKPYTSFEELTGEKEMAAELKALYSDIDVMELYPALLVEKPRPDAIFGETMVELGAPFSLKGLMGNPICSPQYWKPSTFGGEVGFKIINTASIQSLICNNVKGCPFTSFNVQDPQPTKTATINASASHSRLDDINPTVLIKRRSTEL
Description: Inhibition of mouse COX2 using [1-14C]AA as substrate preincubated for 20 mins followed by substrate addition and measured for 30 sec by thin layer chromatography analysis. The gist of the method:
as §1

Test [3] concerns the target T2, Prostaglandin G/H synthase 2. Briefly: Inhibition of mouse COX2 using arachidonic acid as substrate preincubated for 3 mins followed by substrate addition and measured for 30 sec by LC/MS analysis. In short, it runs like this: (§2)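 Purified murine COX-2 (40 nM in footnote; 50 nM in methods) with 100 nM heme and 1 μM PPHP in 50 mM Tris-HCl pH 8.0, 0.5 mM phenol, 5% DMSO final. Five inhibitor concentrations up to 1 μM plus solvent control. Substrate (AA or 2-AG, 5 μM) added at 37 °C for 30 s. Quenched with solvent containing PGE2-d4/PGE2G-d5. Products measured by LC-MS/MS SRM.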

The target is the same in test [4]. Briefly: Inhibition of mouse COX2 using 2-arachidonylglycerol as substrate preincubated for 3 mins followed by substrate addition and measured for 30 sec by LC/MS analysis. The gist of the method: as §2

Structures are written as SMILES. pIC50: −log10 of the molar value. Some results are limits rather than exact numbers.

As for `COc1ccc2c(c1)c1c(n2Cc2ccc(Cl)cc2)C(C)=NCC1`, the negative logarithm of the IC50 (pIC50) (usually the negative decadic logarithm of the IC50, by convention in mol/L) in test [1] was < 5.40; in test [2], 5.68; in test [3] it was < 6.00; in test [4], < 6.00.
Regarding `COc1cccc2[nH]c3c(c12)CCN=C3C`, the pIC50 is < 5.40 in test [1], < 5.40 in test [2], < 6.00 in test [3] and < 6.00 in test [4].
On to `COc1ccc2[nH]c3c(c2c1)CCN=C3C`, for which the pIC50 was < 5.40 in test [1], < 5.40 in test [2], < 6.00 in test [3] and < 6.00 in test [4].
